The array DNA melting data of Ke et al. (doi:10.1101/2024.01.08.574731)

Columns and labels:
[1] = folding enthalpy; higher = less favourable; fluorescence melt of hairpins on a sequencing array, two-state fit; conditions: sodium 0.088 M
Outline: (§1)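 On a sequenced MiSeq flow cell, library hairpins with annealed Cy3 and quencher oligos were imaged for Cy3 fluorescence in 2.5 °C steps up to 60 °C, in 50 mM Na-HEPES pH 8.0, 25 mM NaCl. Normalisation used pre-quench Cy3 and control constructs. Bootstrapped two-state fits gave melting temperature and folding enthalpy, combined by inverse variance across four replicates and with fitted temperatures raised by 9.35 °C to match UV melts.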

[2] = melting temperature; fluorescence melt of hairpins on a sequencing array, two-state fit, raised by 9.35 °C to match UV melts; conditions: sodium 0.088 M
Outline: as §1

Row | Sequence | folding enthalpy [1] [kcal/mol] | Tm [2] [°C]
1 | GCGTCGTCGAAAGACCGC (((..(((....)))))) | -19.3 | 50.3
2 | GTTAGCGGAAACGCTGAC ((.((((....)))).)) | -29.4 | 52.3
3 | GGCATGGGAAACCGTGCC ((((.((....)).)))) | -33.2 | 62.7
4 | GATCCCCACGGGATC ((((((...)))))) | -34.9 | 63.4
5 | GTCTCCCGAAAGGGCGAC (((.(((....))).))) | -30.8 | 53.2
6 | GATCACAGGTGTGATC ((((((....)))))) | -36.4 | 59.9
7 | GGGAAACCGAAAGGTCCC (((..(((....)))))) | -19.7 | 46.6
8 | CGAGCGGAAACGCGTTCG ((((((....)))..))) | -12.6 | 49.9
9 | GCACTCGAAAGAGCTGC ((((((....))).))) | -28.3 | 48.1
10 | GTACCCCGAAAGGGTTAC (((.(((....))).))) | -19.6 | 41.8
11 | GTGAGCGAAAGCTACAC ((((((....))).))) | -16.1 | 49.1
12 | GATCTTATTTAAGATC ((((((....)))))) | -38.8 | 46.4
13 | GCGACAAGTCGC ((((....)))) | -30 | 58
14 | GGCCTCGAAAGAGTAGCC ((((((....)))..))) | -25.9 | 49.2
15 | GCAGTTCGAAAGAAATGC (((.(((....))).))) | -36.8 | 54.2
16 | GCTGACCGAAAGGTTAGC (((.(((....))).))) | -33.8 | 58.9
17 | GTCTTGCCGAAAGGCGAC (((..(((....)))))) | -10.7 | 38.3
18 | GGTAACGGAAACGTCACC (((.(((....))).))) | -32 | 42.8
19 | GCAATGCGAAAGCCTGGC ((.(.((....)).).)) | -13.8 | 34.2
20 | GATCGGGAGTCCGATC ((((((....)))))) | -39.6 | 56.5
21 | GGCACCGAAAGGTGGGCC ((((((....)))..))) | -12.5 | 52.6
22 | GATCCCGAGTGGGATC ((((((....)))))) | -33.7 | 61.1
23 | GGGAGTGGAAACGCTCTC (.(((.(....).))).) | -17.8 | 39.7
24 | GAATGACGAAAGTCTTC (((.(((....)))))) | -16.6 | 34.6

Row | Sequence | folding enthalpy [1] [kcal/mol] | Tm [2] [°C]
25 | GCGTAAATACGC ((((....)))) | -25.4 | 50
26 | GATCTGAACCAGATC ((((((...)))))) | -34.6 | 46
27 | GTCCCAGGAAACCGGGAC (((((.(....).))))) | -34.8 | 53.2
28 | GCGTATCGACGC ((((....)))) | -18.9 | 52.6
29 | GGTGACGAAAGTCCACC ((((((....))).))) | -25.9 | 50.8
30 | GTGGCCGGAAACGGTCAC (((.(((....))).))) | -37.2 | 66.1
31 | AAGGAGAAATCCTT (((((....))))) | -8.61 | 27.3
32 | GATCTGTCCCAGATC ((((((...)))))) | -33.6 | 49.5
33 | GATCTTATGCAAGATC ((((((....)))))) | -36.5 | 43
34 | GAACGACGAAAGTCTTTC (((.(((....))).))) | -24.4 | 39.3
35 | GGAAGTGGAAACACCTCC (((.(((....))).))) | -23.5 | 36.6
36 | GCGTTGGGAAACCGACGC ((((.((....)).)))) | -40.3 | 64
37 | TGATGGAAACATCA (((((....))))) | -22 | 41.3
38 | GGAAAGGGAAACCTTCCC ((.((((....)))).)) | -19.3 | 33.3
39 | GCCGGAACGAAAGTTGGC (((..(((....)))))) | -24.3 | 47.4
40 | GTGATCGGAAACGATTGC (..((((....))))..) | -22.1 | 40.5
41 | GAGTGGGGAAACTCGCTC (((.(.(....).).))) | -29.6 | 40.4
42 | GATCTAAGCCTAGATC ((((((....)))))) | -31.9 | 39.1
43 | GGAGGAGGAAACTCCCCC ((.((((....)))).)) | -17.6 | 41.8
44 | GAAAGCGAAAGCTTTTC ((((((....))).))) | -12.9 | 47.1
45 | GCTTTCGAAAGAACAGC ((((((....))).))) | -23.7 | 36.8
46 | GGGGGCGAAAGCCTCCC ((((((....))).))) | -15.7 | 66.1
47 | CGGACGGAAACGTATCCG ((((((....)))..))) | -17.5 | 36.7
48 | GCAGATCGAAAGATGTGC (((.(((....))).))) | -35.1 | 53.6

Row | Sequence | folding enthalpy [1] [kcal/mol] | Tm [2] [°C]
49 | GATCCCTCATGGGATC ((((((....)))))) | -37 | 62.6
50 | GGCGAGCCGAAAGGCGCC (((..(((....)))))) | -13.1 | 65
51 | GCATGGGGAAACCTATGC ((((.((....)).)))) | -39.4 | 50.8
52 | GCGAAGAAATTCGC (((((....))))) | -28.3 | 55.5
53 | GGTATCGAAAGATGACC ((((((....))).))) | -22.1 | 36.6
54 | GATCACCGAAAGGTCATC (((.(((....))).))) | -16.8 | 32.5
55 | GCAGGGCGAAAGCGGTGC (((..((....))..))) | -21.4 | 52.8
56 | GTTGCGGGAAACCACAAC ((((.((....)).)))) | -38.2 | 46.1
57 | GATCCACGGCTGGATC ((((((....)))))) | -39.1 | 50.5
58 | GGAACCGAAAGGTCCTCC ((((((....)))..))) | -17.5 | 50.2
59 | GGTCATGGAAACGTGATC (.(((.(....).))).) | -20 | 35.5
60 | GGTTGACGAAAGTCGACC (((.(((....))).))) | -46.8 | 63
61 | GCTAGCACGAAAGTGAGC (((..(((....)))))) | -17.4 | 35.1
62 | GCGATCGAAAGATCCCGC ((((((....)))..))) | -17.7 | 37.1
63 | GATCTTCCGAAGATC ((((((...)))))) | -31.9 | 43
64 | GGATCCGAAAGGAATTCC ((((((....)))..))) | -14.1 | 32.2
65 | GATCTACATATAGATC ((((((....)))))) | -35.4 | 40.8
66 | GCCTGCCGAAAGGCCGGC (((.(((....))).))) | -22.4 | 64.3
67 | GACGACGGAAACGTCATC ((.((((....)))).)) | -15.7 | 38.8
68 | GCTGTAGGAAACTACAGC (((((((....))))))) | -44.6 | 63.3
69 | GATCGCAGCGGCGATC ((((((....)))))) | -28.8 | 68.4
70 | GCGTCGCGAAAGCGGTGC ((..(((....)))..)) | -18.1 | 58.9
71 | CGATCGGAAACGACTCG ((((((....))).))) | -31 | 40.7
72 | GTAAGTGGAAACGTTTAC ((((..(....)..)))) | -10.7 | 27.5

Row | Sequence | folding enthalpy [1] [kcal/mol] | Tm [2] [°C]
73 | GATCATATCCATGATC ((((((....)))))) | -35.8 | 47.4
74 | GTACCTGAAAAGGTAC ((((((....)))))) | -31.6 | 60
75 | GTTGCGGGAAACCGTAAC (((.(((....))).))) | -34.3 | 51.2
76 | GTGTAGAAATACAC (((((....))))) | -21.8 | 41.6
77 | GGTCTAGCGAAAGCTACC (((..(((....)))))) | -10.1 | 31.2
78 | GATTAGGGAAACCCAATC ((((.((....)).)))) | -22.4 | 31.3
79 | GCGGGCGAAAGCCTTCGC ((((((....)))..))) | -15.7 | 50.1
80 | GATCTGTAGCCAGATC ((((((....)))))) | -34.1 | 48.6
81 | GATCCGTTAACGGATC ((((((....)))))) | -43.2 | 64
82 | GCTTACGAAAGTATAAGC ((((((....)))..))) | -28.6 | 38.3
83 | GTCCGAGGAAACTCGAAC ((.((((....)))).)) | -21.3 | 41.3
84 | GGGGCTTCGAAAGAACCC (((..(((....)))))) | -20.4 | 49.1
85 | GCGAATGTCGC ((((...)))) | -17.6 | 46.7
86 | GGAATCGGAAACGACTCC (((.(((....))).))) | -28.9 | 40.4
87 | GAAGCAGGAAACTGCTTC (((((((....))))))) | -39.9 | 62.2
88 | GATTGCGAAAGCATATC ((((((....))).))) | -16.5 | 42.9
89 | GCATCCCGAAAGGGTGC (((.(((....)))))) | -15.5 | 61.5
90 | GCAATCGGAAACGATTGC (((((((....))))))) | -41.9 | 69.2
91 | GATCCAGACCTGGATC ((((((....)))))) | -44.8 | 54.6
92 | GGATGTGGAAACATATCC ((((.((....)).)))) | -28.7 | 44.9
93 | GCGTCACTACGC ((((....)))) | -25.3 | 52.8
